In ChEMBL document CHEMBL2396655, “Design, synthesis, and biological evaluation of (E)-N-aryl-2-arylethenesulfonamide analogues as potent and orally bioavailable microtubule-targeted anticancer agents” (J Med Chem, 2013):
≈ marks a conversion by molar mass, not a printed value. Calls of active or inactive are those of the source. The calls are words filed in the database; no cut-off is given here.

Legend:
LNCaP = assay: Cytotoxicity against human LNCAP cells after 96 hrs by trypan blue exclusion assay; format: functional
Method in brief: (§1)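 Cells were grown in DMEM or RPMI with 10% FBS and plated at 2.5×10⁴ cells/well in 12-well dishes. Compounds were added 24 h later at various concentrations. After 96 h, viable cells were counted by trypan blue exclusion from duplicate wells. Results are the mean of two independent experiments.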

A-431 = assay: Cytotoxicity against human A431 cells after 96 hrs by trypan blue exclusion assay; format: functional; details: A-431, 96 h; method in brief: as §1
[1] = Growth inhibition of multidrug-resistant human MES-SA/Dx5 cells; format: functional
[2] = Growth inhibition of human MES-SA cells; format: functional
BT-20 = assay: Cytotoxicity against human BT20 cells after 96 hrs by trypan blue exclusion assay; format: functional; details: BT-20, 96 h; method in brief: as §1
HCT-15 = assay: Cytotoxicity against human HCT15 cells after 96 hrs by trypan blue exclusion assay; format: functional; details: HCT-15, 96 h; method in brief: as §1
MES-SA = assay: Resistance factor, ratio of GI50 for multidrug-resistant human MES-SA/Dx5 cells to GI50 for human MES-SA cells; format: functional
Bos taurus = organism: Bos taurus; assay: Inhibition of bovine brain tubulin assessed as destabilization of microtubule polymerization at 10 uM over 40 mins by spectrophotometric analysis
Method in brief: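 Purified bovine brain tubulin was incubated at 37 °C with 10 μM compound, DMSO or reference agents. Polymerization was followed as rising absorbance at 340 nm over 40 min. Data are representative of three independent experiments.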

DU-145 = assay: Cytotoxicity against human DU145 cells after 96 hrs by trypan blue exclusion assay; format: functional, cell-based; details: for GI50 / IC50: DU-145, 96 h; method in brief: as §1
NCI-H417 = assay: Cytotoxicity against human NCI-N417 cells after 96 hrs by trypan blue exclusion assay; format: functional; details: NCI-H417, 96 h
Method in brief: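 Cells grown in DMEM or RPMI with 10% FBS and 1 unit/mL penicillin-streptomycin, seeded in 12-well dishes at 2.5 ×10⁴ cells/mL/well. Compound added 24 h later at various concentrations. Viable cells counted by trypan blue exclusion from duplicate wells after 96 h. Value taken from dose-response curves of two independent experiments.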

K562 = assay: Cytotoxicity against human K562 cells after 96 hrs by trypan blue exclusion assay; format: functional, cell-based; details: for GI50 / IC50: K562, 96 h; method in brief: as §1
MIA PaCa-2 = assay: Cytotoxicity against human MIAPaCa2 cells after 96 hrs by trypan blue exclusion assay; format: functional; details: MIA PaCa-2, 96 h; method in brief: as §1
BT-474 = assay: Cytotoxicity against human BT474 cells after 96 hrs by trypan blue exclusion assay; format: functional; details: BT-474, 96 h; method in brief: as §1
[3] = Solubility of the compound in water; format: physicochemical
[4] = Cytotoxicity against human U87 cells after 96 hrs by sulforhodamine B assay; format: functional, cell-based, U-87MG ATCC; details: U-87 MG
MCF7 = assay: Cytotoxicity against human MCF7 cells after 96 hrs by trypan blue exclusion assay; format: functional; details: MCF7, 96 h; method in brief: as §1
CCRF-CEM [5] = assay: Resistance factor, ratio of GI50 for multidrug-resistant human CEM/C2 cells to GI50 for human CEM cells; format: functional
CCRF-CEM [6] = assay: Growth inhibition of human CEM cells; format: functional
CEM/C2 = assay: Growth inhibition of multidrug-resistant human CEM/C2 cells; format: functional
OVCAR-3 = assay: Cytotoxicity against human OVCAR3 cells after 96 hrs by trypan blue exclusion assay; format: functional; details: OVCAR-3, 96 h; method in brief: as §1
T47D = assay: Cytotoxicity against human T47D cells after 96 hrs by trypan blue exclusion assay; format: functional; method in brief: as §1
NCI-H187 = assay: Cytotoxicity against human NCI-H187 cells after 96 hrs by trypan blue exclusion assay; format: functional; details: NCI-H187, 96 h; method in brief: as §1
HCT-116 = assay: Cytotoxicity against human HCT116 cells after 96 hrs by trypan blue exclusion assay; format: functional; details: HCT-116, 96 h; method in brief: as §1
[7] = Cytotoxicity against human NAMALWA cells after 96 hrs by trypan blue exclusion assay; format: functional; details: NAMALVA; method in brief: as §1
SK-OV-3 = assay: Cytotoxicity against human SKOV3 cells after 96 hrs by trypan blue exclusion assay; format: functional; details: SK-OV-3, 96 h; method in brief: as §1
[8] = Cytotoxicity against human H80 cells after 96 hrs by trypan blue exclusion assay; format: functional; details: H80, 96 h; method in brief: as §1
MOLT-4 = assay: Cytotoxicity against human MOLT4 cells after 96 hrs by trypan blue exclusion assay; format: functional; details: MOLT-4, 96 h; method in brief: as §1
[9] = Cytotoxicity against human RF48 cells after 96 hrs by trypan blue exclusion assay; format: functional; details: RF48, 96 h; method in brief: as §1
PC-3 = assay: Cytotoxicity against human PC3 cells after 96 hrs by trypan blue exclusion assay; format: functional; details: PC-3, 96 h; method in brief: as §1
Daudi = assay: Cytotoxicity against human Daudi cells after 96 hrs by trypan blue exclusion assay; format: functional; method in brief: as §1

Compound	GI50 (LNCaP) [nM]	GI50 (A-431) [nM]	GI50 (BT-20) [nM]	GI50 (HCT-15) [nM]	Activity (DU-145)	GI50 (DU-145) [nM]	IC50 (DU-145) [nM]	GI50 (NCI-H417) [nM]	Activity (K562)	GI50 (K562) [nM]	IC50 (K562) [nM]	GI50 (MIA PaCa-2) [nM]	GI50 (BT-474) [nM]	IC50 [4] [nM]	further results
COc1cc(OC)c(/C=C/S(=O)(=O)Nc2ccc(OC)c(NC(C)(C)C(=O)O)c2)c(OC)c1	100	150	100	200	Dose-dependent effect	150	70	30	Dose-dependent effect	10	5	80	150	90	GI50 [1]: 90 nM; GI50 [2]: 70 nM; RatioGI50 (MES-SA): 1.3; inhibition (Bos taurus): Active; solubility [3]: 10000 µg/mL (≈ 20.8 mM); GI50 (MCF7): 80 nM
CC[C@@]1(O)C(=O)OCc2c1cc1n(c2=O)Cc2cc3ccccc3nc2-1 [CAMPTOTHECIN]	–	–	–	–	–	–	–	–	–	–	–	–	–	–	RatioGI50 (CCRF-CEM [5]): 500; GI50 (CCRF-CEM [6]): 2 nM; GI50 (CEM/C2): 1000 nM
COc1ccc(NS(=O)(=O)/C=C/c2c(OC)cc(OC)cc2OC)cc1	100	30	250	100	Dose-dependent effect	75	200	50	Dose-dependent effect	75	75	100	250	229	GI50 (OVCAR-3): 100 nM; GI50 (T47D): 100 nM; GI50 (NCI-H187): 100 nM; GI50 (HCT-116): 100 nM; GI50 [7]: 100 nM; GI50 (SK-OV-3): 100 nM; GI50 [8]: 100 nM; GI50 (MOLT-4): 100 nM; GI50 [9]: 25 nM; GI50 (PC-3): 100 nM; GI50 (Daudi): 100 nM
